Source: PubChem BioAssay
TRPC4 PAM = allosterically enhances the mouse TRPC4 cation channel. AID 2227. B-score at 10 µM. 310,000 tested, 0.42% active. HEK293 TRPC4beta/mu-opioid, DAMGO EC20, Fluo-4 Ca2+ flux; hits give high values;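 active means B-score of calcium response area above 5 SD of library B-scores, with initial fluorescence ratio within 5 SD of library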
TRPC6 inhibitor = mouse TRPC6 channel inhibition | HEK293-TRPC6, membrane potential dye, ACh-evoked depolarization; hits give low values | AID 2553 | 310,000 tested, 1.1% active | B-score at 10 µM;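 active means B-score under library mean minus 3 SD, initial fluorescence not abnormally high, positive integrated signal ratio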;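 further: B-score derived from integrated fluorescence ratio over the kinetic read; more negative B-score means stronger inhibition of depolarization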
Target sequence (Q61143 whole entry, looked up): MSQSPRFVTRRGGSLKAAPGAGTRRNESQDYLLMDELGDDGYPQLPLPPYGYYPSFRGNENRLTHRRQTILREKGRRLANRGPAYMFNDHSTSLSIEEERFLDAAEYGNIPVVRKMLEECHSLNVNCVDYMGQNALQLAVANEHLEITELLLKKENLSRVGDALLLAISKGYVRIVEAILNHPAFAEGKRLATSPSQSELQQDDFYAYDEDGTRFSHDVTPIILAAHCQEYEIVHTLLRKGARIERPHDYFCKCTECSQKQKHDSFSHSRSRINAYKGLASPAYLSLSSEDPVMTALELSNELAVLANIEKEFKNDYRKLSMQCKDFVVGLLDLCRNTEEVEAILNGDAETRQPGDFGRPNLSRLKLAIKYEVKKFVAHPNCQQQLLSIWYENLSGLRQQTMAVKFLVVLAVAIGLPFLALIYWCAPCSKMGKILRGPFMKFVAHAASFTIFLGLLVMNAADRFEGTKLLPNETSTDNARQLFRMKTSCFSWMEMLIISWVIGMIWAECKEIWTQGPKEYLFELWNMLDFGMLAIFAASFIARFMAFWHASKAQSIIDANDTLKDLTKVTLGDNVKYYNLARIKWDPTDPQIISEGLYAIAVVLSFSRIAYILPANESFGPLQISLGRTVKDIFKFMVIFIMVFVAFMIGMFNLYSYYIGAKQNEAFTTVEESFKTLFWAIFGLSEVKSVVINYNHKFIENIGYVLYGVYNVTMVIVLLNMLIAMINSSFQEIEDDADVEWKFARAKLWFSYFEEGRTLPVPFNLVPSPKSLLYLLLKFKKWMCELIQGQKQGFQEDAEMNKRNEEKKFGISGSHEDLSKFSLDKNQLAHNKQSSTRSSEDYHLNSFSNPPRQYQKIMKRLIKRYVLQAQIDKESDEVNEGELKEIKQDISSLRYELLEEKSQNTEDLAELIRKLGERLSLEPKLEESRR
TRPC4 inh = blocks the mouse TRPC4 cation channel. B-score at 10 µM. Q9QUQ5. AID 2247. 300,000 tested, 0.39% active. HEK293 TRPC4beta/mu-opioid, DAMGO-evoked Fluo4 calcium flux; hits give low values;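 active means B-score over 3 SD under the library average, no early fluorescence shift, positive overall ratio signal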
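Assay system: TRPC4beta/mu-opioid receptor HEK293 cell line; compound dosing: single concentration per test compound; detection: Fluo4 Ca2+ flux fluorescence; evaluation: per-well B score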
TRPC6 activator = activates the mouse TRPC6 cation channel; AID 2550; 310,000 tested, 0.13% active; HEK293-TRPC6 membrane potential dye fluorescence; hits give high values; B-score at 10 µM;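 active means B-score of the integrated fluorescence ratio above library mean plus 3 SD, and starting fluorescence ratio within library mean plus 5 SD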;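 further: higher score means more depolarization so channel activation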
TRPC4 agonist = TRPC4 (mouse) channel activation; Q9QUQ5; HEK293 TRPC4beta/mu-opioid, Fluo4 calcium fluorescence; hits give high values; B-score at 10 µM; 310,000 tested, 0.49% active; AID 2237;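 active means B-score above 5 SD of library B-scores, and initial fluorescence ratio not above library mean plus 5 SD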;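 further: positive B-score marks a calcium rise read as TRPC4 activation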
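Material: TRPC4beta and mu-opioid receptor HEK293 stable cells | Incubation: 45 min room-temperature Fluo4 loading, 110 s read | Detection: Kinetic Fluo4 calcium fluorescence | Measure: Integrated baseline-normalised fluorescence ratio, converted to per-well B score | Benchmarks: Low control buffer alone, high control maximal DAMGO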
TRPC4 sel inh 2 = mouse TRPC4 off-target activity of TRPC6 inhibitors, second screen; shares compounds with TRPC6 inhibitor; 920 tested, 42% active; AID 2776; HEK293 TRPC4/MOR, membrane potential dye fluorescence; channel activated by saturating DAMGO dose; inhibition, % at 10 µM;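 active means compounds whose fluorescence signal differed from control wells by over 3 SD, either direction, in both duplicate plates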
TRPC4 spec = selectivity of TRPC6 inhibitors: effect on mouse TRPC4; 920 tested, 61% active; shares compounds with TRPC6 inhibitor; activity change, negative = inhibition, % at 10 µM; AID 2777; HEK293 TRPC4/mu-opioid, membrane potential fluorescence;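 active means rise or fall in signal beyond 3 SD of buffer-only wells in both replicate plates, either sign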;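 further: integrated kinetic ratio of fluorescence range over baseline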
HEK293 MPD ctr 2-1 = second counter-screen for TRPC6 inhibitors: parental HEK293 cells; shares compounds with TRPC6 inhibitor; parental HEK293 membrane potential dye fluorescence; maximal acetylcholine challenge after compound addition; signal change vs control, % at 10 µM; 920 tested, 31% active;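 active means membrane potential signal moving either way by over 3 SD of the maximum-effect control, in both duplicate plates, meaning non-specific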
HEK293 MPD ctr-1 = parental HEK293 nonspecific activity of TRPC6 inhibitors | membrane potential signal change, % at 10 µM | parental HEK293 membrane potential dye fluorescence | shares compounds with TRPC6 inhibitor | 920 tested, 60% active;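 active means membrane potential signal shifting up or down by more than 3 SD of buffer-only wells, on both duplicate plates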
HEK293 MPD ctr-2 = counter-screen for TRPC6 modulators: effect in parental HEK293 cells. AID 488924. shares compounds with TRPC6 inhibitor. membrane potential signal change, % at 10 µM. 2,400 tested, 51% active. membrane potential dye fluorescence;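 active means membrane potential signal moves up or down beyond 5 SD from buffer-only wells, on both duplicate plates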
HEK293 MPD ctr 2-2 = second check of TRPC6 modulator effects in parental HEK293 cells; shares compounds with TRPC6 inhibitor; membrane potential dye fluorescence; after compound, maximal acetylcholine stimulation; inhibition, % at 10 µM; 2,400 tested, 14% active; AID 488926;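 active means membrane potential signal drops by more than 5 SD from the mean control signal, in both duplicate plates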
TRPC4 ctr mod = selectivity of TRPC6 modulators against mouse TRPC4; AID 488927; 2,400 tested, 69% active; HEK293 TRPC4/mu-opioid, membrane potential fluorescence; shares compounds with TRPC6 inhibitor; percent change from control (negative = decrease, positive = increase), % at 10 µM;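 active means membrane potential signal moved up or down beyond 5 SD of buffer control wells, in both duplicate plates, actives on both sides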
TRPC4/MOR inh 2 = second check of whether TRPC6 modulators also affect mouse TRPC4; AID 488928; shares compounds with TRPC6 inhibitor; HEK293 TRPC4/mu-opioid, membrane potential dye fluorescence; stimulated with maximal-effect DAMGO; inhibition, % at 10 µM; 2,400 tested, 55% active;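 active means drop in membrane potential signal beyond 5 SD of the control wells in both duplicate plates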;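 further: TRPC4 counter screen for TRPC6 hits run under conditions tuned for TRPC6 not TRPC4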
TRPC6 inh conf = mouse TRPC6 inhibitor confirmation | HEK293-TRPC6, membrane potential dye, ACh-evoked depolarization | shares compounds with TRPC6 inhibitor | 3,300 tested, 43% active | inhibition, % at 10 µM | AID 488960;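 active means fluorescence ratio falls more than 5 SD below the full-stimulation control mean, in both duplicate runs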;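 further: integrated fluorescence ratio of peak minus minimum over baseline after agonist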
TRPC6 act confirm = confirmation of mouse TRPC6 activators; shares compounds with TRPC6 inhibitor; HEK293-TRPC6 membrane potential dye fluorescence, FDSS; activation, % at 10 µM; 2,800 tested, 11% active;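 active means ratio signal rise beyond 5 SD above unstimulated control wells' mean, seen in both duplicate runs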
Each line names hits and unclear results; the compound was inactive in the other large screens (follow-up assays come after a bar, where shown). Compounds with a hit are over-represented: about 2.3% of the library has one in this group of screens.

Cn1cnc2cc(NC(=O)c3ccc(Cl)cc3)ccc21	TRPC6 inhibitor -5.3 | HEK293 MPD ctr-2 inactive | HEK293 MPD ctr 2-2 inactive | TRPC4 ctr mod -11% | TRPC4/MOR inh 2 inactive | TRPC6 inh conf inactive | TRPC6 act confirm inactive
CSc1nc(C(=O)N2CCc3c([nH]c4ccccc34)C2c2ccccn2)cs1 (stereo not drawn)	none
CCOC(=O)c1c[nH]c2c(Cl)ccc(Cl)c2c1=O	TRPC6 inhibitor -6.06 | HEK293 MPD ctr-2 -324.5% | HEK293 MPD ctr 2-2 inactive | TRPC4 ctr mod -39.0% | TRPC4/MOR inh 2 43.0% | TRPC6 inh conf inactive | TRPC6 act confirm inactive
Cc1ccc(-n2c(C)cc(C)c(C#N)c2=O)cc1C	none
C[n+]1ccc(/C=C/c2ccccc2O)c2ccccc21	TRPC6 inhibitor -5.7 | HEK293 MPD ctr-2 -81% | HEK293 MPD ctr 2-2 inactive | TRPC4 ctr mod -16% | TRPC4/MOR inh 2 inactive | TRPC6 inh conf 42% | TRPC6 act confirm inactive
COc1ccc2nc(NCc3ccccc3)[nH]c2c1	TRPC6 inhibitor -5.25, TRPC4 inh -7 | HEK293 MPD ctr-2 inactive | HEK293 MPD ctr 2-2 inactive | TRPC4 ctr mod inactive | TRPC4/MOR inh 2 90.5% | TRPC6 inh conf inactive | TRPC6 act confirm inactive
CCC(C)(C)c1ccc(OCCCC[n+]2ccc(C)cc2)c(C(C)(C)CC)c1	TRPC6 inhibitor -6.2 | HEK293 MPD ctr-2 inactive | HEK293 MPD ctr 2-2 inactive | TRPC4 ctr mod -14% | TRPC4/MOR inh 2 inactive | TRPC6 inh conf inactive | TRPC6 act confirm inactive
CCCCOC(=O)C[N+](C)(C)CCOC1CC2CCC1(C)C2(C)C (stereo not drawn)	TRPC6 inhibitor -5.2 | HEK293 MPD ctr-2 99% | HEK293 MPD ctr 2-2 inactive | TRPC4 ctr mod 23% | TRPC4/MOR inh 2 inactive | TRPC6 inh conf 38%
CC(NCCC(Cc1ccccc1)c1ccco1)c1ccccc1 (stereo not drawn)	TRPC6 inhibitor -5.6, TRPC4 inh -6, TRPC6 activator 12 | HEK293 MPD ctr-2 167% | HEK293 MPD ctr 2-2 inactive | TRPC4 ctr mod 42% | TRPC4/MOR inh 2 40% | TRPC6 inh conf inactive | TRPC6 act confirm 36%
CC(C)(C)NC(=O)Cn1nnc(-c2ccccc2NC(=O)c2cnccn2)n1	TRPC6 inhibitor -7.1, TRPC6 activator 13 | HEK293 MPD ctr-2 inactive | HEK293 MPD ctr 2-2 inactive | TRPC4 ctr mod 20% | TRPC4/MOR inh 2 inactive | TRPC6 inh conf inactive | TRPC6 act confirm 72%
CC(C)N1CCC2(CC1)N=C(c1ccc3c(c1)OCO3)CC(c1cc(Cl)ccc1O)N2 (stereo not drawn)	TRPC6 inhibitor -7.1 | TRPC4 sel inh 2 34% | TRPC4 spec inactive | HEK293 MPD ctr 2-1 inactive | HEK293 MPD ctr-1 inactive | TRPC6 inh conf inactive | TRPC6 act confirm inactive
Cc1ccc(SCCNC(=S)Nc2ccc(C)c(C)c2)cc1	TRPC6 inhibitor -5.7 | HEK293 MPD ctr-2 active | HEK293 MPD ctr 2-2 active | TRPC4 ctr mod -266% | TRPC4/MOR inh 2 77% | TRPC6 inh conf inactive | TRPC6 act confirm inactive
CCn1cc(CN2CCCC(C(=O)Nc3cccc(-c4cc5ccccc5[nH]4)c3)C2)c(C)n1 (stereo not drawn)	none
CCN(CC)CCN(C(=O)C1=COCCO1)c1nc2cc(C)cc(C)c2s1	TRPC6 inhibitor -6.7 | TRPC4 sel inh 2 44% | TRPC4 spec inactive | HEK293 MPD ctr 2-1 inactive | HEK293 MPD ctr-1 0.6% | TRPC6 inh conf inactive | TRPC6 act confirm inactive
COc1cc(OC)c(NC(=O)c2sc3ncn(CC(=O)N4CCOCC4)c(=O)c3c2C)cc1Cl	none
CCN(CC)CCSc1nc(O)c(-c2ccccc2)c(=O)n1-c1ccccc1	none
CCCCCCOC(=O)C1=C(C)NC(=O)NC1c1ccc2c(c1)OCO2 (stereo not drawn)	none
CC[n+]1c(/C=C/Nc2ccccc2)sc2ccccc21	TRPC6 inhibitor -8.5 | TRPC4 sel inh 2 76% | TRPC4 spec -20% | HEK293 MPD ctr 2-1 inactive | HEK293 MPD ctr-1 -361% | TRPC6 inh conf inactive | TRPC6 act confirm inactive
O=c1[nH]c(COc2ccc(Cl)cc2Br)nc2ccccc12	none
CN(c1ccc(C(=O)Nc2ccc3c(c2)n(C)c(=O)n3C)cc1)S(C)(=O)=O	none
CN(C)CCCNC1CS(=O)(=O)CC1O (stereo not drawn)	TRPC6 inhibitor -7.2 | TRPC4 sel inh 2 inactive | TRPC4 spec inactive | HEK293 MPD ctr 2-1 inactive | HEK293 MPD ctr-1 inactive | TRPC6 inh conf inactive | TRPC6 act confirm inactive
COc1ccc(NS(=O)(=O)c2cccc(C(=O)NNC(=O)c3cccc(NC(C)=O)c3)c2)cc1	none
CC(=O)c1sc(NC(=O)CSC(C)C(=O)Nc2cc(C)on2)nc1-c1ccccc1 (stereo not drawn)	none
COC(=O)c1ccc(NC(=O)c2snnc2-c2ccccc2)cc1	TRPC6 inhibitor -7.33 | TRPC4 sel inh 2 inactive | TRPC4 spec inactive | HEK293 MPD ctr 2-1 inactive | HEK293 MPD ctr-1 inactive | TRPC6 inh conf 92.8%
Cc1ccc(-c2nc3ccccn3c2NCc2ccc3c(c2)OCO3)cc1	TRPC6 inhibitor -5.5 | HEK293 MPD ctr-2 inactive | HEK293 MPD ctr 2-2 inactive | TRPC4 ctr mod -19% | TRPC4/MOR inh 2 69% | TRPC6 inh conf 44% | TRPC6 act confirm inactive
CCc1cccc(NS(=O)(=O)c2ccc3c(c2)NC(=O)CC(=O)N3)c1	none
Cc1ccc(NC(=O)c2cccc3c2-c2ccccc2C3=O)cc1C	TRPC6 inhibitor -7.35 | TRPC4 sel inh 2 inactive | TRPC4 spec inactive | HEK293 MPD ctr 2-1 inactive | HEK293 MPD ctr-1 inactive | TRPC6 inh conf inactive | TRPC6 act confirm inactive
